Measured values: ChEMBL document CHEMBL3351359, “Design and synthesis of novel 2,4-diaryl-5H-indeno[1,2-b]pyridine derivatives, and their evaluation of topoisomerase inhibitory activity and cytotoxicity” (Bioorg Med Chem, 2015)
pIC50: −log10 of the molar value.

Experiments:
[1] = biological target: T1, DNA topoisomerase 1 (Homo sapiens) (UniProt P11387); assay: Inhibition of human recombinant topoisomerase-1 assessed as conversion of super-coiled plasmid DNA pBR322 to relaxed DNA at 100 uM after 30 mins by ethidium bromide staining-based agarose gel electrophoresis (reference value: 62.9%)
T1 sequence (whole entry): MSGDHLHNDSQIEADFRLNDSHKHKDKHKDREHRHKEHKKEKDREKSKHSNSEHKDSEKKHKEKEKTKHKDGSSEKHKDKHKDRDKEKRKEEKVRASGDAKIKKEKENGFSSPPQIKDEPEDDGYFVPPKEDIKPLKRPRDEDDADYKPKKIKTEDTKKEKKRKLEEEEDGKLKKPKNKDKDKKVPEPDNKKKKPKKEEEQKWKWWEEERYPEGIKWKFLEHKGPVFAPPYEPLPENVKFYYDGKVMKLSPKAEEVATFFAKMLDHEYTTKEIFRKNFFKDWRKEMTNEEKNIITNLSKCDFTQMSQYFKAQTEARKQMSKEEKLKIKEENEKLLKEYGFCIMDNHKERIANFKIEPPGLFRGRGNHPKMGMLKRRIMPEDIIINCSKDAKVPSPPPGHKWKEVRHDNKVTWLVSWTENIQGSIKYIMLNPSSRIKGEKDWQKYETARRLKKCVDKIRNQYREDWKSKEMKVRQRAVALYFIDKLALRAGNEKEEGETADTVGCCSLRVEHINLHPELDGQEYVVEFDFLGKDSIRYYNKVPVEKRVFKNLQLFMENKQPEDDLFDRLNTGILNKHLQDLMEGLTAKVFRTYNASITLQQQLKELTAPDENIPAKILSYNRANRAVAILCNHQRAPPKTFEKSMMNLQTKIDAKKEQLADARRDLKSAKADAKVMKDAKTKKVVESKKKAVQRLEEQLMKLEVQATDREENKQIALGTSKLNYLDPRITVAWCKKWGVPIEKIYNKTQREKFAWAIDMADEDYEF
Summary of the method: (§1)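 Relaxation of supercoiled pBR322 (100 ng) by 0.4 units recombinant human topo I, with or without compound (20 mM DMSO stocks), for 30 min at 37 °C. Buffer: 10 mM Tris-HCl pH 7.9, 150 mM NaCl, 0.1% BSA, 1 mM spermidine, 5% glycerol. Stopped with sarcosyl. Run on 1% agarose in TAE at 15 V for 7 h, stained with ethidium bromide, bands quantified under UV.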

[2] = biological target: T1, DNA topoisomerase 1 (Homo sapiens); assay: Inhibition of human recombinant topoisomerase-1 assessed as conversion of super-coiled plasmid DNA pBR322 to relaxed DNA at 100 uM after 30 mins by ethidium bromide staining-based agarose gel electrophoresis relative to camptothecin
[3] = biological target: T1, DNA topoisomerase 1 (Homo sapiens); assay: Inhibition of human recombinant topoisomerase-1 assessed as conversion of super-coiled plasmid DNA pBR322 to relaxed DNA at 20 uM after 30 mins by ethidium bromide staining-based agarose gel electrophoresis (reference value: 19.6%); summary of the method: as §1
[4] = biological target: DNA topoisomerase 2-alpha (Homo sapiens) (UniProt P11388); assay: Inhibition of human recombinant topoisomerase-2 alpha assessed as conversion of super-coiled plasmid DNA pBR322 to relaxed DNA at 100 uM after 30 mins by ethidium bromide staining-based agarose gel electrophoresis (reference value: 87.8%)
Summary of the method: (§2)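 Supercoiled pBR322 (200 ng) incubated with 1 unit human topo IIα, with or without compound, for 30 min at 30 °C. Buffer: 10 mM Tris-HCl pH 7.9, 50 mM NaCl, 5 mM MgCl2, 1 mM EDTA, 1 mM ATP, 15 μg/mL BSA. Stopped with EDTA. Run on 1% agarose in TAE at 25 V for 4 h, stained with ethidium bromide, supercoiled DNA quantified under UV.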

[5] = biological target: DNA topoisomerase 2-alpha (Homo sapiens) (UniProt P11388); assay: Inhibition of human recombinant topoisomerase-2 alpha assessed as conversion of super-coiled plasmid DNA pBR322 to relaxed DNA at 20 uM after 30 mins by ethidium bromide staining-based agarose gel electrophoresis (reference value: 46.7%); summary of the method: as §2
[6] = biological target: DNA topoisomerase 2-alpha (Homo sapiens) (UniProt P11388); assay: Inhibition of human recombinant topoisomerase-2 alpha assessed as conversion of super-coiled plasmid DNA pBR322 to relaxed DNA at 100 uM after 30 mins by ethidium bromide staining-based agarose gel electrophoresis relative to etoposide
[7] = tested on: MCF7; assay: Cytotoxicity against human MCF7 cells after 2 days by CCK-8 assay; format: functional, cell-based; details: MCF7, 48 h
Summary of the method: (§3)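 Cells seeded at 2~4 × 10^4 per well, grown overnight in medium with 10% FBS at 37 °C, 5% CO2. On day 2, after 4 h FBS starvation, medium replaced with medium containing graded compound concentrations. On day 4, CCK-8 added for 4 h, then absorbance read at 450 nm. IC50 from four-parameter logistic fit. Mean ± S.D. of three experiments, each run in triplicate.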

[8] = tested on: DU-145; assay: Cytotoxicity against human DU145 cells after 2 days by CCK-8 assay; format: functional, cell-based; details: DU-145, 48 h; summary of the method: as §3
[9] = Cytotoxicity against human HCT15 cells after 2 days by CCK-8 assay; format: functional, cell-based; details: HCT-15, 48 h; summary of the method: as §3
[10] = biological target: T1, DNA topoisomerase 1 (Homo sapiens); assay: Inhibition of human recombinant topoisomerase-1 assessed as conversion of super-coiled plasmid DNA pBR322 to relaxed DNA at 100 uM after 30 mins by ethidium bromide staining-based agarose gel electrophoresis (reference value: 45.2%); summary of the method: as §1
[11] = biological target: T1, DNA topoisomerase 1 (Homo sapiens); assay: Inhibition of human recombinant topoisomerase-1 assessed as conversion of super-coiled plasmid DNA pBR322 to relaxed DNA at 20 uM after 30 mins by ethidium bromide staining-based agarose gel electrophoresis (reference value: 25.9%); summary of the method: as §1
[12] = biological target: DNA topoisomerase 2-alpha (Homo sapiens) (UniProt P11388); assay: Inhibition of human recombinant topoisomerase-2 alpha assessed as conversion of super-coiled plasmid DNA pBR322 to relaxed DNA at 100 uM after 30 mins by ethidium bromide staining-based agarose gel electrophoresis (reference value: 32.4%); summary of the method: as §2
[13] = tested on: HeLa; assay: Cytotoxicity against human HeLa cells after 2 days by CCK-8 assay; format: functional, cell-based; details: 48 h; summary of the method: as §3
[14] = biological target: DNA topoisomerase 2-alpha (Homo sapiens) (UniProt P11388); assay: Inhibition of human recombinant topoisomerase-2 alpha assessed as conversion of super-coiled plasmid DNA pBR322 to relaxed DNA at 20 uM after 30 mins by ethidium bromide staining-based agarose gel electrophoresis (reference value: 20.2%); summary of the method: as §2

DNA topoisomerase 2-alpha (Homo sapiens), sequence (P11388 whole entry): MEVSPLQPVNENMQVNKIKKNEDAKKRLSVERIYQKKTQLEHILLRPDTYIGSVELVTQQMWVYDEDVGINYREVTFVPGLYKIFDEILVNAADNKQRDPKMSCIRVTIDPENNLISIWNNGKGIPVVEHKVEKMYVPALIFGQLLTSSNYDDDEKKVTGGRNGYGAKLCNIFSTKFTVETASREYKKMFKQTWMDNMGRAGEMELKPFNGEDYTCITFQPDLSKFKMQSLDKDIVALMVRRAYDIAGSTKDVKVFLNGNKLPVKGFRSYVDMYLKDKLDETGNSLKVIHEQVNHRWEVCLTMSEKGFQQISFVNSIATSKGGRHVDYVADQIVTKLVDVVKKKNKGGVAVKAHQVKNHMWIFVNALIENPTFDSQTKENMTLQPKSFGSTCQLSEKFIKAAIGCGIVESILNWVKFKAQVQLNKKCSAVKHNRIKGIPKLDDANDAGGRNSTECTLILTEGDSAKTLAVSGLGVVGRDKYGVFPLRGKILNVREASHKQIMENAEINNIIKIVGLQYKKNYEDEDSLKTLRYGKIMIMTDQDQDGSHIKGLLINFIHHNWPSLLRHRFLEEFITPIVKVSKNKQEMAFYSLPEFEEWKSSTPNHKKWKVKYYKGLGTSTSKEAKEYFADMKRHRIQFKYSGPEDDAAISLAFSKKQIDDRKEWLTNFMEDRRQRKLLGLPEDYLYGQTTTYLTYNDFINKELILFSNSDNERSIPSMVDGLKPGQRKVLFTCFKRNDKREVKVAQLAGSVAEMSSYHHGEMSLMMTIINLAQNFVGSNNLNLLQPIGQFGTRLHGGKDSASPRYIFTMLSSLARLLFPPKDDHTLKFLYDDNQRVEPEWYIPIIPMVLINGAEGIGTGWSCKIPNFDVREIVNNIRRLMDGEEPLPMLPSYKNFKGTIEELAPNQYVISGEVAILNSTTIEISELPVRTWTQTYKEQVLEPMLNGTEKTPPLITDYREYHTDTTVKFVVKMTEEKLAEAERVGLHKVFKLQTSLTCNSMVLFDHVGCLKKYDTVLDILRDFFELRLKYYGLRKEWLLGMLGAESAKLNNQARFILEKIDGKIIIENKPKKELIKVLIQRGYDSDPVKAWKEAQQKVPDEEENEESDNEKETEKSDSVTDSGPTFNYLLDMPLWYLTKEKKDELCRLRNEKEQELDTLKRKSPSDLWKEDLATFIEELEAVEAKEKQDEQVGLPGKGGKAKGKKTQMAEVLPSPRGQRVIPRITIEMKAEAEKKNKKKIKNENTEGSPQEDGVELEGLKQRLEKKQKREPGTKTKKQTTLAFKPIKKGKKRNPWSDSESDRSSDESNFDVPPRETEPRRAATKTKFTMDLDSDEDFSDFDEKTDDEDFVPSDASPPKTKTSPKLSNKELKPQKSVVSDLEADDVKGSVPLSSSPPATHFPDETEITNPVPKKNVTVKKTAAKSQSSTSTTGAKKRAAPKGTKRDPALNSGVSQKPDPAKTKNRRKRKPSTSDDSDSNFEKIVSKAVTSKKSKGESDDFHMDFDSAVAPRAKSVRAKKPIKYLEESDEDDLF

Row | SMILES | inhibition [1] [%] | Ratio [2] | inhibition [3] [%] | inhibition [4] [%] | inhibition [5] [%] | Ratio [6] | inhibition [10] [%] | inhibition [11] [%] | inhibition [12] [%] | inhibition [14] [%] | pIC50 [7] | pIC50 [8] | pIC50 [9] | pIC50 [13]
1 | c1ccc2c(c1)Cc1c(-c3ccsc3)cc(-c3ccsc3)nc1-2 | 90.9 | 1.45 | 2.9 | 100 | 0 | 1.14 |  |  |  |  | < 4.30 | < 4.30 | 4.79 | 
2 | c1coc(-c2cc(-c3ccco3)c3c(n2)-c2ccccc2C3)c1 |  | 0.85 |  |  |  | 1.38 | 38.2 | 6.4 | 44.6 | 15 | 5.27 | 4.69 | < 4.30 | 5.09
3 | c1coc(-c2cc(-c3cccs3)nc3c2Cc2ccccc2-3)c1 |  | 1.69 |  |  |  | 1.25 | 76.3 | 3.9 | 40.5 | 14.6 | 5.39 | 5.17 | 4.42 | 5.49

More lines, main results first:

Row | inhibition [1] [%] | Ratio [2] | inhibition [3] [%] | inhibition [4] [%] | inhibition [5] [%] | Ratio [6] | inhibition [10] [%] | inhibition [11] [%] | inhibition [12] [%] | inhibition [14] [%] | SMILES | pIC50 [7] | pIC50 [8] | pIC50 [9] | pIC50 [13]
4 | 52.5 | 0.83 | 1.5 | 100 | 0 | 1.14 |  |  |  |  | c1coc(-c2cc(-c3ccoc3)c3c(n2)-c2ccccc2C3)c1 | < 4.30 | < 4.30 | 4.69 | 
5 |  | 0.91 |  |  |  | 0.58 | 41.3 | 5.7 | 18.7 |  | c1ccc(-c2cc(-c3ccco3)nc3c2Cc2ccccc2-3)cc1 | < 4.30 | 5.11 | 4.78 | 5.28
6 | 40.7 | 0.65 | 0.5 | 100 | 100 | 1.14 |  |  |  |  | c1ccc(-c2cc(-c3ccco3)nc3c2Cc2ccccc2-3)nc1 | 5.51 | < 4.30 | 5.07 | 5.38
